High-throughput results from PubChem BioAssay.
WT yeast gro inh: growth inhibition of WT strain, primary screen, mitochondrial fusion inhibitor project, WT and mutant strains, chemical genetic. inhibition, % at 10 µM. 190,000 tested, 2.1% active. mitochondrial fusion phenotypic screen; in the data active means inhibition above about 58%; tested in S. cerevisiae
Yeast life ext: compounds extending yeast replicative lifespan, primary screen, S. cerevisiae, OD615; S. cerevisiae growth with nicotinamide; deaD strain in restrictive glucose medium; inhibition of the nicotinamide effect, % at 10 µM; 130,000 tested, 0.68% active;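 active means inhibition above a set limit, placed 3 SD over the median of all compounds, cut at about 26% in these data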
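System: Modified budding yeast, DeaD strain | Buffer or medium: Restrictive glucose medium | Also added: 1.5 mM nicotinamide | Doses: 10 µM single point, 0.25% DMSO | Schedule: 48 h compound exposure at 30 °C, humidified | Detection: Absorbance at 615 nm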
RAM network inh: inhibitors of the yeast RAM network, primary screen, dse1pr::URA3 reporter, 5-FOA selection | inhibition, % at 50 µM | S. cerevisiae dse1pr::URA3 reporter, 5-FOA growth OD615, 2 d; analog-sensitive cbk1-as2 kinase mutant strain | 190,000 tested, 1.8% active;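 active means inhibition above a set limit, 3 SD over mean compound inhibition, cut at about 8.4% in these data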;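 further: inhibition rescues growth on 5-FOA so higher OD means more RAM inhibition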
Cl transport mod: KCC2 cotransporter modulators, thallium flux, primary screen, cell-based, HEK293 KCC2, FluoZin-2 fluorescence, MLSMR; AID 1456, 2008; KCC2 cells, thallium flux FluoZin-2 fluorescence; 190,000 tested, 2.2% active; B-score of Tl+ flux slope (higher = more flux/activation; lower = inhibition) at 10 µM; Solute carrier family 12 member 5 (Homo sapiens), Q9H2X9;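 active means thallium flux slope and its plate-corrected score both differing from the plate sample mean at a set confidence after two filtering rounds, in either direction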;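 further: slope of fluorescence scaled to starting intensity during 10 to 20 s after thallium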
Target sequence (Q9H2X9 whole entry, looked up): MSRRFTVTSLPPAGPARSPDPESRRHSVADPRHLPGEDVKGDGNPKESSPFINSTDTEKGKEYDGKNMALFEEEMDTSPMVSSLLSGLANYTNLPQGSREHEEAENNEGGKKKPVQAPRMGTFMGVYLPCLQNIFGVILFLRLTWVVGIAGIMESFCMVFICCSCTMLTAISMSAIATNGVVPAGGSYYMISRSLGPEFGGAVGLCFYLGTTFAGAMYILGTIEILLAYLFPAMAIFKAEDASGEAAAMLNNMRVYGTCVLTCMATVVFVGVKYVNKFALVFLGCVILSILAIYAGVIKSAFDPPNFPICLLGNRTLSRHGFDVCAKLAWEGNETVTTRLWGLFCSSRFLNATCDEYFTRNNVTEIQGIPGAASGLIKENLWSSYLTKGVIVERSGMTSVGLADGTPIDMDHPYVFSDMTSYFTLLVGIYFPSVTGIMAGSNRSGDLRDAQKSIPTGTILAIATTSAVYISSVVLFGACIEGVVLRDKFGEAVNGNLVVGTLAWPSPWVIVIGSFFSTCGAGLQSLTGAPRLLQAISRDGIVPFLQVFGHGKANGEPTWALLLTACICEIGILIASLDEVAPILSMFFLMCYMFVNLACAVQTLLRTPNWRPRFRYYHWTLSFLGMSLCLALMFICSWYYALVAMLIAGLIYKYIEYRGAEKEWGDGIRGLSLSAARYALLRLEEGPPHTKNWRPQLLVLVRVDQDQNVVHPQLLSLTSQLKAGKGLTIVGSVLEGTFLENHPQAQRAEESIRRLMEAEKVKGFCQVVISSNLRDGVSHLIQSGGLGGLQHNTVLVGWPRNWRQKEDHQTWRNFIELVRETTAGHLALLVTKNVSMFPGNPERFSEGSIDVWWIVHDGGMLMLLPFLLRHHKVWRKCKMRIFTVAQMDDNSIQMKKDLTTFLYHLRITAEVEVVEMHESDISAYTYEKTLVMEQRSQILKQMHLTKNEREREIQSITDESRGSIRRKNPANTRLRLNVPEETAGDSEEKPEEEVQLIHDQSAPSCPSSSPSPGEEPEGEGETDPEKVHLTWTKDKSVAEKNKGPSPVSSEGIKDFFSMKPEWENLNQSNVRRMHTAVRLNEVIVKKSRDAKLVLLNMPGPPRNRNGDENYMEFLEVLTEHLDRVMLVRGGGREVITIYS
Yeast growth inh: growth inhibitors of yeast BB579 in restrictive medium, primary screen, yeast lifespan-shortening project, S. cerevisiae; OD615, 48 h; inhibition, % at 10 µM; AID 804, 2007; 140,000 tested, 0.51% active;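 active means inhibition above a set limit, 3 SD over the mean compound inhibition, cut at about 44% in these data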
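Material: Saccharomyces cerevisiae DeaD strain BB579, replicative lifespan model yeast; buffer or medium: CSMM-D restrictive synthetic medium containing dextrose (glucose); compound: 10 µM single dose, DMSO 0.25%; timing: 48 h compound exposure at 30 °C after 4 h preincubation; signal: turbidity as optical density at 615 nm; benchmarks: positive control amphotericin B 10 µg/mL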
A number is an active result; i = inactive; nt = no result given. Hits are enriched below; roughly 5.5% of the tested compounds scored in any of these assays.

SMILES	WT yeast gro inh	Yeast life ext	RAM network inh	Cl transport mod	Yeast growth inh
CCOc1ccc(-n2c(C)nc3cc(C(=O)NCCN4CCOCC4)ccc32)cc1	i	nt	i	i	i
CN1C(=O)CSC1=NC12CC3CC(CC(C3)C1)C2	i	53	i	i	i
Cc1ccn2c(-c3n[nH]c(=S)n3C)c(C)nc2c1	i	i	i	i	i
COc1ccc2c3c(cccc13)C(=O)N(O)C2=O	i	58	i	i	i
COC(=O)Cn1ccc(N(C)C)c(C#N)c1=O	60	i	i	i	i
Cc1cccc(NC(=S)NC(C)(C)CC(C)(C)C)c1	68	nt	i	i	nt
O=C(Nc1ccccc1N1CCCCC1)c1ccc(-c2ccc(Cl)cc2)o1	i	i	i	i	i
CCc1ccc(NC(=S)Nc2cccc3cnccc23)cc1	61	nt	i	i	nt
COc1ccc(CC(=O)NC(C)c2nnc(SCCOc3ccc(OC)cc3)n2C)cc1 (configuration not stated)	i	i	i	nt	i
COc1ccc(OC)c(C(C)NC(=O)c2ccco2)c1 (configuration not stated)	i	i	i	nt	i
CCn1c2ccccc2c2nc3ccccc3nc21	i	i	i	nt	i
CCN(CC)S(=O)(=O)c1ccc(N2CCOCC2)c(NCC(=O)Nc2ccc(F)cc2)c1	i	nt	i	i	nt
O=C(CC1Sc2ccccc2NC1=O)NCc1ccccc1 (configuration not stated)	nt	nt	nt	i	nt
O=C(NC1CCN(C(=S)NCCc2ccccc2)CC1)C1CCCCC1	i	nt	i	i	nt
Cc1cc(C)nc(NS(=O)(=O)c2ccc(NC(=O)CN3C(=O)S/C(=C\c4ccccc4)C3=O)cc2)n1	i	i	9.9	i	i
Cc1sc(NC(=O)c2ccco2)c(C(c2cccnc2)N2CCN(CCO)CC2)c1C (configuration not stated)	i	nt	i	i	nt
CCc1ccc(NC(=O)CO/N=C(\C)c2cc3ccccc3o2)cc1	i	i	8.4	i	i
Cc1cc(C(=O)COC(=O)c2ccc[nH]c2=O)c(C)n1-c1ccccc1F	nt	nt	nt	i	nt
O=C(COC(=O)Cc1ccccc1F)Nc1cc(S(=O)(=O)N2CCOCC2)ccc1N1CCCC1	i	i	i	i	i
O=C(NC(=S)Nc1ccc(Cl)cn1)C12CC3CC(CC(C3)C1)C2	73	nt	i	i	nt
CCCCn1c(CNC(=O)C23CC4CC(CC(C4)C2)C3)nnc1SC(C)CC (configuration not stated)	i	i	i	i	i
O=C(Nc1nnc(-c2ccncc2)o1)c1ccccc1	i	nt	i	i	nt
O=C(NCc1ccccc1)C1=C[C@H](c2csc3ccccc23)C[C@H](OCCCCO)O1	i	nt	11	i	nt
COc1cc(/C=C2\S/C(=N/S(=O)(=O)c3ccc(C)cc3)NC2=O)c([N+](=O)[O-])cc1OC	i	nt	i	-6.5	i
Cc1nc(N)sc1C(=O)N1N=N1	nt	nt	nt	i	nt
SMILES	WT yeast gro inh	Yeast life ext	RAM network inh	Cl transport mod	Yeast growth inh
O=C(CCc1ccccc1)Nc1ncc2c(n1)CCCC2=O	60	i	i	i	i
COc1ccccc1NC(=O)CN(Cc1ccco1)C(=O)c1ccc(Cl)nc1	i	nt	i	i	nt
O=C(Nc1cccc(S(=O)(=O)N2CCCCC2)c1)c1ccc2c(=O)n3c(nc2c1)CCCCC3	i	i	i	i	i
Cc1ccc(NC(=O)c2cc(C)n(-c3ccccc3)c2C)cc1	i	i	i	i	i
CC(C)N(C(=S)Nc1cc(S(=O)(=O)N2CCOCC2)ccc1Cl)c1ccccc1	i	40	i	i	i
CCC(C)n1c(SCc2ccc([N+](=O)[O-])cc2)nc2ccsc2c1=O (configuration not stated)	i	i	9.6	i	i
O=C(O)CCCN=Cc1c(O)c2ccccc2oc1=O	i	nt	i	i	nt
Cc1c(NC(=O)CSc2nc3c(cnn3-c3ccccc3)c(=O)[nH]2)c(=O)n(-c2ccccc2)n1C	i	i	11	i	i
CCNC(=S)NNC(=O)c1ccc(OC)cc1	i	nt	i	i	nt
COc1ccc(/C(O)=C2/C(=O)C(=O)N(c3ncccn3)C2c2ccc(F)cc2)cc1 (configuration not stated)	nt	nt	nt	i	nt
CCOC(=O)c1oc2ccccc2c1CSc1nnnn1-c1ccc(C)cc1	i	i	10	i	i
Cn1cccc1/C=N/N1CCN(c2ccccc2)CC1	i	nt	i	i	nt
CC(=O)NS(=O)(=O)c1ccc(NS(=O)(=O)c2ccccc2[N+](=O)[O-])cc1	nt	nt	nt	i	nt
O=C(CN(CCc1ccccc1)S(=O)(=O)c1ccc(Br)cc1)N/N=C/c1ccccc1C(=O)O	i	nt	i	i	nt
Fc1ccc(NC(=S)N/N=C/c2ccc(F)c(F)c2)c(F)c1	i	i	i	20	i
O=C(CCn1c(=O)[nH]c2ccsc2c1=O)Nc1ccc(F)c(F)c1	i	i	i	i	i
O=C(/C=C/c1ccccc1)NC(=S)NNC(=O)c1ccco1	i	nt	i	6.4	i
CCCC(c1nnnn1CC1CCCO1)N1CCN(c2cc(Cl)ccc2C)CC1 (configuration not stated)	65	i	i	nt	i
CCOC(=O)C1=C(C)NC(C)=C(C(=O)OCC)C1/C=C/c1ccccc1	i	i	i	nt	i
CC1CCCCN1C(=O)Cn1cc(/C=C2/C(=O)Nc3ccccc32)c2ccccc21 (configuration not stated)	96	i	9.4	i	i
COc1ccc(-n2cc(-c3ccccc3)c3c(N4CC(C)OC(C)C4)ncnc32)cc1 (configuration not stated)	68	nt	i	i	nt
O=C(OCCN1C(=O)c2cccc3c(N4CCOCC4)ccc(c23)C1=O)c1cc(Cl)cc(Cl)c1	i	i	8.5	i	i
CCNC(=O)CSc1nnc(-c2cc(-c3ccc(Cl)cc3)nc3ccccc23)o1	i	i	i	i	i
O=C(NCc1ccccc1)c1cccc(COc2cccc(Cl)c2)c1	67	i	9.2	i	i
O=C(CSc1oc(-c2cccs2)nc1S(=O)(=O)c1ccc(F)cc1)NCC1CCCO1 (configuration not stated)	i	i	9.1	nt	i
SMILES	WT yeast gro inh	Yeast life ext	RAM network inh	Cl transport mod	Yeast growth inh
Cc1n(N)c2ccccc2[n+]1CC(=O)c1ccccc1	i	nt	i	i	nt
CN(C(=O)COC(=O)CNC(=O)c1ccc(Cl)cc1Cl)c1ccccc1	i	nt	i	i	nt
CCOC(=O)c1oc2cccc(OCC(O)CNC(C)C)c2c1C (configuration not stated)	69	i	i	nt	i
CCc1nnc(NC(=O)CSc2nnc(COc3cccc(C)c3)o2)s1	i	27	i	i	i
O=C(Nc1nnc(-c2ccc3c(c2)CCCC3)o1)c1ccccc1Cl	i	i	i	50	i
Cc1ccccc1C(=O)NNC(=S)NC(=O)c1ccccc1	i	30	i	30	i
O=C(CN1C(=O)CCC1=O)NNc1ccc2ccccc2c1	71	nt	i	i	nt
C=CCc1cccc(CNc2nc3ccccc3n2CCC)c1O	59	i	i	i	i
CN(C)C(=O)CN1CCN(Cc2cn(C)nc2-c2ccc3c(c2)OCCO3)CC1	i	nt	i	i	nt
